Experimental data gathered from unrelated publications.
Protocols differ between the studies behind these lines.
Target: Ephrin type-A receptor 5 (EPHA5, Homo sapiens, UniProt P54756)

SMILES	test	conditions	quantity	value
CC(C)(C)c1cc(C=C(C#N)C#N)cc(Br)c1O	enzyme activity, inhibitor	0.5 µM	remaining activity	106%
C#Cc1n[nH]c2c(-c3cn([C@@H](C)c4ccccn4)c(=O)[nH]c3=O)cc(F)cc12	enzyme activity, inhibitor	0.1 µM	inhibition	8.9%
Cc1nn(C)cc1-c1nc2c(N3CCN(Cc4ccc(Cl)cc4)CC3)c(Cl)cnc2[nH]1	binding, competition with immobilised ligand	1 µM	remaining binding	100%
COc1ncccc1-c1cnn2ccc(N3CCN(C(=O)OC(C)C)CC3)nc12	binding, competition with immobilised ligand	1 µM	remaining binding	100%
O=c1[nH]c2ccccc2n1C1CCN(Cc2ccc(-c3[nH]c4cc5ncnc5cc4nc3-c3ccccc3)cc2)CC1	cell-free assay	0.5 µM	remaining signal	102%
C#Cc1n[nH]c2c(-c3cn([C@@H](C)c4ccccc4)c(=O)[nH]c3=O)cc(F)cc12	enzyme activity, inhibitor	0.1 µM	inhibition	5.4%
Cn1cc(-c2cc(F)cc(N3CCn4c(cc5c4CCCC5)C3=O)c2CO)cc(Nc2ccc(N3CCN(C4COC4)CC3)cn2)c1=O	enzyme activity, inhibitor	0.1 µM	inhibition	11%
Cn1cncc1[C@@](O)(COc1ccc(C#N)cc1-c1ccc(OC(F)(F)F)cc1)c1ccc(C#N)cc1	cell-free assay, competition with immobilised ligand	1 µM	remaining binding	67%
Cn1cc(-c2cccc(N3CCc4c(sc5c4CC(C)(C)C5)C3=O)c2CO)cc(Nc2ccncn2)c1=O	enzyme activity, inhibitor	1 µM	inhibition	1%
COc1cc(Nc2ncc(F)c(Nc3ccc4c(n3)NC(=O)C(C)(C)O4)n2)cc(OC)c1OC	binding, competition with immobilised ligand	10 µM	inhibition	64%
